T cell modulator = T cell immune modulation candidate; 330,000 tested, 0.068% active; response (vesicle binding), % at 7 µM; 2C CD8+ T cell-vesicle binding, flow cytometry; stronger effect = lower value;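 active = response, share of CD8 T cells binding vesicles, and their 90th percentile fluorescence all below set limits, cut at about 80% in these data, passing the limit was not always enough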;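 also: values below 100% mean blocked vesicle binding to the CD8+ T cells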
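Material: 2C TCR transgenic mouse naive CD8+ T cells, MACS-purified. Also added: QL9-charged Drosophila Ld/ICAM-1/B7-1 vesicles. Timing: binding 1.5 h at 37 °C. Measured by: high-throughput flow cytometry with anti-B7-1 and anti-CD8 staining. Read-out: percent CD8+ FL2 mean versus row control. Controls: Unloaded micro-vesicles (low), QL9 vesicles with 0.7% DMSO (high).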
Myeloid diff MLP = promotes myeloid progenitor differentiation; 360,000 tested, 1% active; calls only at 10 µM; ER-HoxA9 myeloid progenitors, lysozyme-GFP differentiation, flow cytometry;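 active = normalized GFP-positive differentiation at or above the plate's own cutoff, the solvent-only control mean plus 3 SD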;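 also: cells exposed to compound for four days before flow analysis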
Rce1 inhib = blocks yeast Ras-converting enzyme; calls only; AID 2563; 290,000 tested, 0.27% active; Q03530; yeast membranes, quenched prenylated peptide cleavage fluorescence;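 active = fall in fluorescence gain of 50% or more versus controls, with final raw signal at or below 3038400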;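 also: plate controls were neutral control wells for no effect and wells lacking membranes for full effect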
Target sequence (Q03530 whole entry, looked up): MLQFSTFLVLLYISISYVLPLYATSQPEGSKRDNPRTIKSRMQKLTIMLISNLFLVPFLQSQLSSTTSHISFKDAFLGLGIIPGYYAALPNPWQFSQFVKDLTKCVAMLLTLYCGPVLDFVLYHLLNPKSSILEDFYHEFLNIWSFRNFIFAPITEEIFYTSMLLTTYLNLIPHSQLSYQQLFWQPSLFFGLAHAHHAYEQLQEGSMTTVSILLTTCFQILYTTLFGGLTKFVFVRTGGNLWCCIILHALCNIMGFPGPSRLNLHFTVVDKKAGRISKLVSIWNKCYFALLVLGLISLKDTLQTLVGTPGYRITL
SKN-1 block = blocks SKN-1 activity in C. elegans. C. elegans VP596 Pgst-4::GFP/RFP ratio, acrylamide-induced, 24 h. inhibition, % at 21.8 µM. 360,000 tested, 0.49% active. AID 624304;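 active = interference check ratio from 0.5 to 1.5 plus GFP to RFP signal ratio inhibition reaching or exceeding a fixed threshold, cut at about 30% in these data, passing the limit was not always enough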
Rin1-Abl PPI inh = blocks binding of human Rin1 to Abl; 360,000 tested, 0.4% active; P00519+Q13671; TR-FRET Rin1/Abl binding, biochemical; inhibition, % at 7.35 µM; in the data active = inhibition above about 5%, passing the limit was not always enough
GRK2 inh = inhibitors of human GRK2 displacing RNA aptamer | 330,000 tested, 0.59% active | P25098 | inhibition of aptamer binding, % at 10 µM | bead flow cytometry, FAM-aptamer displacement from GRK2;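 active = inhibition of aptamer binding above 40%, roughly 3 SD of noise, on plates passing a quality check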;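 also: median bead fluorescence of bound FAM aptamer so fluorescent compounds give negative values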
GRK2 CP1 = confirmation of human GRK2 inhibitors displacing RNA aptamer | shares compounds with GRK2 inh | bead-bound GRK2, FAM-aptamer displacement, flow cytometry | aptamer displacement, % at 10 µM | 2,000 tested, 4% active;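 active = aptamer displacement above 40%, near three times the noise of non-fluorescent compounds, on plates passing quality checks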;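 also: negative values mostly reflect intrinsic compound fluorescence rather than true enhancement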
Aptamer quench SP = aptamer fluorescence quenching in GRK2 counter-screen; shares compounds with GRK2 inh; Carboxyfluorescein RNA aptamer on beads, flow cytometry quenching; stronger effect = lower value; fluorescence response (% of DMSO), % at 10 µM; 2,000 tested, under 10 active;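 active = compounds that quench the bead-bound fluorescent RNA probe, cutting fluorescence to under half of the solvent control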;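 also: counterscreen run without GRK2 so only probe quenching by compound is measured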
GRK2 confirm 2 = human GRK2 inhibition confirmation, cherry pick 2; bead-bound GRK2, FAM-aptamer displacement, flow cytometry; 360 tested, under 10 active; inhibition of aptamer binding, % at 10 µM; AID 504782; shares compounds with GRK2 inh;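 active = inhibition of aptamer binding above 40%, about triple the noise seen with nonglowing compounds, on plates passing quality control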;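 also: negative values mostly come from compounds that fluoresce themselves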
FAM quench SP = aptamer fluorescence quenching in GRK2 counter-screen; 360 tested, under 10 active; fluorescence response vs DMSO, % at 10 µM; carboxyfluorescein RNA aptamer beads, flow cytometry quenching; stronger effect = lower value; shares compounds with GRK2 inh;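 active = response vs DMSO under 50%, meaning signal dropped by over half, treated as fluorescence quencher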;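 also: labelled aptamer on streptavidin beads without GRK2 as a quench counter-screen; 100% = bead fluorescence of DMSO wells and lower means quenching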
* = called active by the depositor; i = inactive; ? = inconclusive; nt = no result given; + = active, no number. In the library only some 2.6% were active in any assay of this set; here they are far more common.

SMILES | T cell modulator | Myeloid diff MLP | Rce1 inhib | SKN-1 block | Rin1-Abl PPI inh | GRK2 inh | GRK2 CP1 | Aptamer quench SP | others
COc1ccc(NC2CCCN(C(=O)CN3C(=O)c4ccccc4C3=O)C2)cc1OC (centres undefined) | 237 | i | i | 14 | -1 | 2 | nt | nt
CC(O)c1nc2ccccc2n1CC(=O)N1CCN(c2ccccc2)CC1 (centres undefined) | 283 | ? | i | -6 | 6 | 0 | nt | nt
c1cc2c(cc1Cn1cnnn1)OCO2 | 289 | i | i | -28 | -1 | 0 | nt | nt
C=CCn1c(SCC(=O)NCC)nc2sc3c(c2c1=O)CCC3 | 201 | i | i | 0 | -2 | 0 | nt | nt | GRK2 confirm 2=-23;FAM quench SP=101
CC(O)c1cccc(NC(=O)C2CCCCC2)c1 (centres undefined) | 811 | i | i | -1 | 1 | 53* | 0 | 102
CCCCN1C(=O)C(CC(=O)NCCCCc2ccccc2)CC(C(=O)N(C(C)C)C(C)C)=C1C (centres undefined) | nt | i | nt | -8 | 2 | nt | nt | nt
Nc1c(C(=O)NCc2cccs2)nnn1CC(=O)Nc1cccc(Cl)c1 | 291 | i | i | -13 | 0 | 42* | nt | nt | GRK2 confirm 2=2;FAM quench SP=97
Cc1ccc(C(=O)CSc2nc3ccccc3c(=O)[nH]2)cc1C | 158 | i | i | -10 | 2 | 61* | 3 | 103
Cc1cc(C)c2c(c1)NC(C(=O)O)C1CC=CC21 (centres undefined) | 76 | + | i | 19 | 0 | 93* | 14 | 101
O=C(NCc1ccccc1)C(=O)NCC1OCCN1C(=O)c1cccs1 (centres undefined) | 372 | i | i | -2 | -4 | 6 | nt | nt
O=C(CCNC(=O)c1ccc([N+](=O)[O-])cc1)Nc1ccccc1N1CCCC1 | 194 | i | nt | 6 | -1 | 0 | nt | nt
COc1ccc(-c2c(C)oc3c(CN4CCOCC4)c(O)ccc3c2=O)cc1OC | 208 | i | i | 4 | 1 | 2 | nt | nt
CC(=O)OCC1=C(C(=O)O)N2C(=O)C(NC(=O)Cn3nc(C(F)F)c(Cl)c3C)C2SC1 (centres undefined) | 289 | i | i | -9 | -1 | 2 | 3 | 101
Cc1ccc(NC(=O)COc2ccccc2)cc1Cl | 244 | i | i | 19 | -1 | 1 | nt | nt
COc1ccc(NC(=O)N(Cc2ccc3c(c2)OCO3)C2CC(=O)N(c3ccc(OC)cc3)C2=O)cc1 (centres undefined) | 894 | i | i | 8 | 2 | 99* | 1 | 101
CC(=O)Nc1sc(N/N=C\c2ccc(O)cc2)nc1-c1cccs1 | 203 | i | i | -1 | -1 | 81* | 1 | 106
Cc1ccccc1NC(=O)N1CCN(C/C=C/c2ccccc2)CC1 | 525 | i | i | 12 | -1 | 66* | 3 | 99
O=C1c2ccccc2NC(c2ccccc2)N1Cc1ccco1 (centres undefined) | 282 | i | i | 0 | 1 | 5 | nt | nt
C(=Cc1nc2ccccc2o1)c1ccc2c(c1)OCO2 | nt | i | nt | 10 | 2 | nt | nt | nt
CCN(CC)CCNC(=O)CNC(=O)c1nn(-c2ccc(OC)c(OC)c2)c(=O)c2ccccc12 | 231 | i | i | -5 | 2 | 0 | 1 | 99
CN1NC(=O)CC1c1ccccc1 (centres undefined) | nt | i | nt | 3 | 1 | nt | nt | nt
CC(NC(=O)C1CCCN(S(=O)(=O)N2CCOCC2)C1)c1ccccc1 (centres undefined) | 311 | i | i | 1 | -2 | 2 | -1 | 95
CC(=O)c1ccc(OCCCC(=O)Nc2cccc(S(=O)(=O)N3CCCCC3)c2)cc1 | 538 | i | nt | -6 | 7 | 0 | -1 | 98
Cc1cc2c(=O)n(C)c(SCC(=O)NCC3CCCO3)nc2s1 (centres undefined) | nt | i | nt | -3 | 0 | nt | nt | nt
O=C(NCc1ccccc1F)C1CCCN(S(=O)(=O)c2ccc(-n3cnnn3)cc2)C1 (centres undefined) | 233 | i | i | -9 | -2 | 2 | -3 | 100
SMILES | T cell modulator | Myeloid diff MLP | Rce1 inhib | SKN-1 block | Rin1-Abl PPI inh | GRK2 inh | GRK2 CP1 | Aptamer quench SP | others
COCCNC(=O)c1ccc(CS(=O)(=O)c2ccccc2OC)o1 | 454 | i | i | 5 | 0 | 50* | -1 | 95
CC1=C(C(=O)N2CCOCC2)CC(CC(=O)NC(c2ccccc2)c2ccccc2)C(=O)N1CCCN1CCCC1=O (centres undefined) | nt | i | nt | 1 | -2 | nt | nt | nt
CCCCCCc1cc2cc(-c3nnc(-c4cc(OC)c(OC)c(OC)c4)o3)c(=O)oc2cc1O | 452 | nt | i | nt | nt | 0 | nt | nt
COc1ccccc1CNC(=O)C1COc2ccccc2O1 (centres undefined) | 173 | i | i | -14 | 2 | 52* | 2 | 100
Cc1cccc2cc(-c3ccccc3)c(-c3ccccc3)c[n+]12 | 968 | i | i | 4 | -1 | 44* | 18 | 62
O=C(CSc1nc2[nH]ncc2c(=O)n1-c1ccccc1Br)NCc1ccco1 | 172 | i | i | -3 | 5 | 2 | nt | nt | GRK2 confirm 2=9;FAM quench SP=99
COc1ccc(-c2nc(C#N)c(NCCN(C)C)o2)cc1 | 324 | i | i | -5 | 1 | 49* | -4 | 102
Cc1ccc(-n2ncc(C(=O)O)c2C2CCN(C(=O)OC(C)(C)C)CC2)cc1 | 753 | i | i | 3 | -1 | 43* | -4 | 102
COc1cc2c(cc1OC)C(C)N(C(=O)c1cccs1)CC2 (centres undefined) | 231 | i | i | 4 | -5 | 81* | -4 | 102
CN1CCN(C(=O)CN(c2cccc(Br)c2)S(=O)(=O)c2ccccc2)CC1 | 320 | i | i | 6 | -1 | 0 | nt | nt
COc1ccc(NC(=O)C(NCC(C)C)c2ccccc2)cc1Cl (centres undefined) | 122 | i | i | 5 | -2 | 8 | nt | nt
CCc1nc2ccc(C(=O)NCCCN3CCCC3=O)cn2c1N(C)C(=O)COc1ccccc1 | nt | i | nt | 15 | 5 | nt | nt | nt
COCCCn1nnnc1SCC(=O)Nc1nc(C)c(C)s1 | 143 | i | i | 9 | 0 | 0 | nt | nt

Bioassay records: PubChem, several laboratories
